ChEMBL document CHEMBL4480436, “Lead optimization of selective tubulin inhibitors as anti-trypanosomal agents” (Bioorg Med Chem, 2019)

How the values were obtained:
[1] = system: Trypanosoma brucei brucei; test: Antiparasitic activity against Trypanosoma brucei brucei Lister 427 assessed as reduction in parasite viability after 48 hrs by MTS assay; type: functional, organism-based; conditions: Lister 427, 48 h
Outline: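 Bloodstream-form Lister 427 grown in HMI-9 with 10% FBS, 37 °C, 7.5% CO2. 5000 cells/well exposed to graded concentrations with 0.1% DMSO for 48 h at 37 °C. MTS/PMS reagent then added, 3 h at 37 °C, formazan read at 490 nm. Quadruplicate data normalized and fitted to dose–response curves for IC50 (Mean ± S.D.).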

HEK293 = test: Cytotoxicity against HEK293 cells after 48 hrs by MTT assay; type: cell-based; conditions: Homo sapiens, HEK293, 48 h
Outline: (§1)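 Cells kept in RPMI1640 with 10% heat-inactivated FBS, 2 mM L-glutamine, 1 mM pyruvate, pen-strep, 37 °C, 5% CO2. 3000 cells/well seeded 24 h, then exposed to graded concentrations (DMSO ≤0.1% final) for 48 h. Then 0.5 mg/mL MTT 3 h at 37 °C, DMSO solubilization, absorbance 570 nm. Quadruplicate data fitted to dose–response curves for IC50.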

RAW264.7 = test: Cytotoxicity against mouse RAW264.7 cells after 48 hrs by MTT assay; type: cell-based; conditions: RAW264.7, 48 h; outline: as §1
[2] = Selectivity index, ratio of IC50 for HEK293 cells to IC50 for Trypanosoma brucei brucei Lister 427; type: toxicity; conditions: human, read-out: Ratio IC50
Outline: (§2)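 Ratio of mammalian MTT IC50 (48 h) to T. brucei MTS IC50 (48 h), both from quadruplicate dose–response fits.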

[3] = Selectivity index, ratio of IC50 for mouse RAW264.7 cells to IC50 for Trypanosoma brucei brucei Lister 427; type: toxicity; conditions: read-out: Ratio IC50; outline: as §2

CS(=O)(=O)Nc1ccc(NC(=O)c2cccc(C(F)(F)F)c2)cc1Cl
IC50 [1]: > 62.5 µM
IC50 (HEK293): > 250 µM
IC50 (RAW264.7): > 250 µM

CS(=O)(=O)Nc1ccc(NC(=O)c2cc(C(F)(F)F)cc(C(F)(F)F)c2)cc1Cl
IC50 [1]: 10.1 µM
IC50 (HEK293): 185 µM
IC50 (RAW264.7): 69.5 µM
selectivity ratio [2]: 18
selectivity ratio [3]: 7

COc1cc(NC(=O)c2ccc(Cl)c([N+](=O)[O-])c2)ccc1NS(C)(=O)=O
IC50 [1]: > 62.5 µM
IC50 (HEK293): 164 µM
IC50 (RAW264.7): > 250 µM
selectivity ratio [2]: < 3

O=C(Nc1ccc(NS(=O)(=O)C(F)(F)F)c(F)c1)c1cccc(C(F)(F)F)c1
IC50 [1]: 47.4 µM
IC50 (HEK293): 152 µM
IC50 (RAW264.7): 34.4 µM
selectivity ratio [2]: 3
selectivity ratio [3]: 1

O=C(Nc1ccc(NS(=O)(=O)C(F)(F)F)c(Cl)c1)c1cc(C(F)(F)F)cc(C(F)(F)F)c1
IC50 [1]: 47.4 µM
IC50 (HEK293): > 250 µM
IC50 (RAW264.7): 136 µM
selectivity ratio [2]: > 5
selectivity ratio [3]: 3

CCS(=O)(=O)Nc1ccc(NC(=O)c2ccc(Cl)cc2)cc1F
IC50 [1]: > 62.5 µM
IC50 (HEK293): 53.4 µM
IC50 (RAW264.7): 152 µM
selectivity ratio [2]: < 1
selectivity ratio [3]: < 3

COc1cc(NC(=O)c2cc(C(F)(F)F)cc(C(F)(F)F)c2)ccc1NS(C)(=O)=O
IC50 [1]: > 62.5 µM
IC50 (HEK293): 42 µM
IC50 (RAW264.7): > 250 µM
selectivity ratio [2]: < 1

COc1cc(NC(=O)c2cc(C(F)(F)F)cc(C(F)(F)F)c2)ccc1NS(=O)(=O)C(F)(F)F
IC50 [1]: > 62.5 µM
IC50 (HEK293): > 250 µM
IC50 (RAW264.7): > 250 µM

CS(=O)(=O)Nc1ccc(NC(=O)c2ccc(C#N)cc2)cc1F
IC50 [1]: > 62.5 µM
IC50 (HEK293): > 250 µM
IC50 (RAW264.7): > 250 µM

COc1cc(NC(=O)c2ccc(Cl)cc2)ccc1NS(=O)(=O)C(F)(F)F
IC50 [1]: 45.6 µM
IC50 (HEK293): > 250 µM
IC50 (RAW264.7): 108 µM
selectivity ratio [2]: > 5
selectivity ratio [3]: 2

CS(=O)(=O)Nc1ccc(NC(=O)c2cccc(C(F)(F)F)c2)cc1F
IC50 [1]: > 62.5 µM
IC50 (HEK293): > 250 µM
IC50 (RAW264.7): 32.3 µM
selectivity ratio [3]: < 1

Cc1cc(NC(=O)c2ccc(Cl)cc2)ccc1NS(C)(=O)=O
IC50 [1]: > 62.5 µM
IC50 (HEK293): 50.3 µM
IC50 (RAW264.7): 69 µM
selectivity ratio [2]: < 1
selectivity ratio [3]: < 2

CCS(=O)(=O)Nc1ccc(NC(=O)c2ccc(C#N)cc2)cc1F
IC50 [1]: > 62.5 µM
IC50 (HEK293): 26.4 µM
IC50 (RAW264.7): 107 µM
selectivity ratio [2]: < 1
selectivity ratio [3]: < 2

Cc1cc(NC(=O)c2cccc(C(F)(F)F)c2)ccc1NS(=O)(=O)C(F)(F)F
IC50 [1]: 21.7 µM
IC50 (HEK293): 131 µM
IC50 (RAW264.7): 8.72 µM
selectivity ratio [2]: 6
selectivity ratio [3]: < 1

CCS(=O)(=O)Nc1ccc(NC(=O)c2cc(C(F)(F)F)cc(C(F)(F)F)c2)cc1F
IC50 [1]: 8.78 µM
IC50 (HEK293): > 250 µM
IC50 (RAW264.7): > 250 µM
selectivity ratio [2]: > 28
selectivity ratio [3]: > 28

COc1cc(NC(=O)c2ccc(C#N)cc2)ccc1NS(C)(=O)=O
IC50 [1]: > 62.5 µM
IC50 (HEK293): > 250 µM
IC50 (RAW264.7): > 250 µM

COc1cc(NC(=O)c2cccc(C(F)(F)F)c2)ccc1NS(C)(=O)=O
IC50 [1]: > 62.5 µM
IC50 (HEK293): > 250 µM
IC50 (RAW264.7): 84.8 µM
selectivity ratio [3]: < 2

CCS(=O)(=O)Nc1ccc(NC(=O)c2ccc(Cl)c([N+](=O)[O-])c2)cc1Cl
IC50 [1]: 2.21 µM
IC50 (HEK293): 63.8 µM
IC50 (RAW264.7): 125 µM
selectivity ratio [2]: 29
selectivity ratio [3]: 57

O=C(Nc1ccc(NS(=O)(=O)C(F)(F)F)c(F)c1)c1ccc(Cl)cc1
IC50 [1]: > 62.5 µM
IC50 (HEK293): 79 µM
IC50 (RAW264.7): 8.27 µM
selectivity ratio [2]: < 2
selectivity ratio [3]: < 1

CCS(=O)(=O)Nc1ccc(NC(=O)c2ccc(Cl)cc2)cc1OC
IC50 [1]: > 62.5 µM
IC50 (HEK293): > 250 µM
IC50 (RAW264.7): 60.1 µM
selectivity ratio [3]: < 1

CCS(=O)(=O)Nc1ccc(NC(=O)c2cc(C(F)(F)F)cc(C(F)(F)F)c2)cc1OC
IC50 [1]: 11.6 µM
IC50 (HEK293): > 250 µM
IC50 (RAW264.7): > 250 µM
selectivity ratio [2]: > 22
selectivity ratio [3]: > 22

CS(=O)(=O)Nc1ccc(NC(=O)c2cc(C(F)(F)F)cc(C(F)(F)F)c2)cc1F
IC50 [1]: 23.7 µM
IC50 (HEK293): > 250 µM
IC50 (RAW264.7): 125 µM
selectivity ratio [2]: > 11
selectivity ratio [3]: 5

CCS(=O)(=O)Nc1ccc(NC(=O)c2ccc(C#N)cc2)cc1OC
IC50 [1]: > 62.5 µM
IC50 (HEK293): > 250 µM
IC50 (RAW264.7): 66.4 µM
selectivity ratio [3]: < 2

COc1cc(NC(=O)c2ccc(Cl)cc2)ccc1NS(C)(=O)=O
IC50 [1]: > 62.5 µM
IC50 (HEK293): > 250 µM
IC50 (RAW264.7): 70 µM
selectivity ratio [3]: < 2

CCS(=O)(=O)Nc1ccc(NC(=O)c2ccc(C#N)cc2)cc1C
IC50 [1]: > 62.5 µM
IC50 (HEK293): > 250 µM
IC50 (RAW264.7): 109 µM
selectivity ratio [3]: < 2

CCS(=O)(=O)Nc1ccc(NC(=O)c2cccc(C(F)(F)F)c2)cc1Cl
IC50 [1]: 7.81 µM
IC50 (HEK293): 159 µM
IC50 (RAW264.7): 62.4 µM
selectivity ratio [2]: 20
selectivity ratio [3]: 8

Cc1cc(NC(=O)c2ccc(C#N)cc2)ccc1NS(=O)(=O)C(F)(F)F
IC50 [1]: > 62.5 µM
IC50 (HEK293): > 250 µM
IC50 (RAW264.7): 135 µM
selectivity ratio [3]: < 3

Cc1cc(NC(=O)c2ccc(Cl)c([N+](=O)[O-])c2)ccc1NS(=O)(=O)C(F)(F)F
IC50 [1]: > 62.5 µM
IC50 (HEK293): > 250 µM
IC50 (RAW264.7): 89.8 µM
selectivity ratio [3]: < 2

CCS(=O)(=O)Nc1ccc(NC(=O)c2ccc(C#N)cc2)cc1Cl
IC50 [1]: 38 µM
IC50 (HEK293): > 250 µM
IC50 (RAW264.7): 226 µM
selectivity ratio [2]: > 7
selectivity ratio [3]: 6

COc1cc(NC(=O)c2cccc(C(F)(F)F)c2)ccc1NS(=O)(=O)C(F)(F)F
IC50 [1]: 43 µM
IC50 (HEK293): > 250 µM
IC50 (RAW264.7): 75.2 µM
selectivity ratio [2]: > 6
selectivity ratio [3]: 2

Cc1cc(NC(=O)c2cc(C(F)(F)F)cc(C(F)(F)F)c2)ccc1NS(=O)(=O)C(F)(F)F
IC50 [1]: 20.7 µM
IC50 (HEK293): 182 µM
IC50 (RAW264.7): 40.7 µM
selectivity ratio [2]: 9
selectivity ratio [3]: 2

O=C(Nc1ccc(NS(=O)(=O)C(F)(F)F)c(Cl)c1)c1ccc(Cl)cc1
IC50 [1]: > 62.5 µM
IC50 (HEK293): 191 µM
IC50 (RAW264.7): 47.1 µM
selectivity ratio [2]: < 4
selectivity ratio [3]: < 1

Cc1cc(NC(=O)c2ccc(Cl)c([N+](=O)[O-])c2)ccc1NS(C)(=O)=O
IC50 [1]: 7.57 µM
IC50 (HEK293): 73.1 µM
IC50 (RAW264.7): 108 µM
selectivity ratio [2]: 10
selectivity ratio [3]: 14

O=C(Nc1ccc(NS(=O)(=O)C(F)(F)F)c(Cl)c1)c1cccc(C(F)(F)F)c1
IC50 [1]: > 62.5 µM
IC50 (HEK293): 210 µM
IC50 (RAW264.7): 55.8 µM
selectivity ratio [2]: < 4
selectivity ratio [3]: < 1

COc1cc(NC(=O)c2ccc(C#N)cc2)ccc1NS(=O)(=O)C(F)(F)F
IC50 [1]: 9.48 µM
IC50 (HEK293): > 250 µM
IC50 (RAW264.7): > 250 µM
selectivity ratio [2]: > 26
selectivity ratio [3]: > 26

CCS(=O)(=O)Nc1ccc(NC(=O)c2cccc(C(F)(F)F)c2)cc1OC
IC50 [1]: 35.7 µM
IC50 (HEK293): > 250 µM
IC50 (RAW264.7): 84.8 µM
selectivity ratio [2]: > 7
selectivity ratio [3]: 2

Cc1cc(NC(=O)c2ccc(Cl)cc2)ccc1NS(=O)(=O)C(F)(F)F
IC50 [1]: 37.2 µM
IC50 (HEK293): 200 µM
selectivity ratio [2]: 5
selectivity ratio [3]: 1

CS(=O)(=O)Nc1ccc(NC(=O)c2ccc(C#N)cc2)cc1Cl
IC50 [1]: > 62.5 µM
IC50 (HEK293): > 250 µM
IC50 (RAW264.7): > 250 µM
